According to ChEMBL document CHEMBL2062362, “Bioactive 3,4-seco-Triterpenoids from the Fruits of Acanthopanax sessiliflorus” (J Nat Prod, 2012):

Key:
[1] = Cytotoxicity against mouse RAW264.7 cells assessed as cell viability after 24 hrs by MTT assay; format: cell-based; parameters: concentration or dose not given beside the values; conditions: read-out: Activity
How it was run: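 The same LPS-stimulated RAW 264.7 cultures (1 × 10⁴ cells/well) were pretreated with samples for 30 min, then given LPS at 1 μg/mL for 24 h. Viability was assessed by MTT reduction and expressed as a percentage of the LPS-only group. Data are means ± SD of three independent experiments.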

HCT-116 = test: Cytotoxicity against human HCT116 cells by MTT assay; format: functional, cell-based
MCF7 = test: Cytotoxicity against human MCF7 cells by MTT assay; format: functional, cell-based
SK-BR-3 = test: Cytotoxicity against human SKBR3 cells by MTT assay; format: functional, cell-based
SK-OV-3 = test: Cytotoxicity against human SKOV3 cells by MTT assay; format: functional, cell-based
HeLa = test: Cytotoxicity against human HeLa cells by MTT assay; format: functional, cell-based
HepG2 = test: Cytotoxicity against human HepG2 cells by MTT assay; format: functional, cell-based
SK-MEL-5 = test: Cytotoxicity against human SK-MEL-5 cells by MTT assay; format: functional, cell-based
RAW264.7 = test: Antiinflammatory activity in mouse RAW264.7 cells assessed as inhibition of LPS-stimulated NO production pretreated for 30 mins before LPS challenge measured after 24 hrs by Griess reagent

Structure (SMILES)	IC50 (RAW264.7) [µM]	viability at 24 h [1] [%]	IC50 (HCT-116) [µM]	IC50 (MCF7) [µM]	IC50 (SK-BR-3) [µM]	IC50 (SK-OV-3) [µM]	IC50 (HeLa) [µM]	IC50 (HepG2) [µM]	IC50 (SK-MEL-5) [µM]
N=C(N)NN [PIMAGEDINE]	6.5	84.6	–	–	–	–	–	–	–
CC(=O)O[C@H]1C(=O)[C@@]2(C)[C@H]([C@H](OC(=O)c3ccccc3)[C@]3(O)C[C@H](OC(=O)[C@H](O)[C@@H](NC(=O)c4ccccc4)c4ccccc4)C(C)=C1C3(C)C)[C@]1(OC(C)=O)CO[C@@H]1C[C@@H]2O [PACLITAXEL]	–	–	0.05	0.9	0.11	0.4	–	–	0.15
C=C(C)[C@@H]1C[C@H](O)[C@]2(C(=O)O)CC[C@]3(C)[C@H](C[C@H]4OC(=O)C[C@@H](O)[C@]5(C)[C@@H]4[C@@]3(C)CC[C@H]5C(=C)C)[C@@H]12	> 50	–	> 10	> 10	> 10	> 10	> 10	> 10	> 10
C=C(C)[C@@H]1C[C@H](O)[C@]2(C(=O)O[C@@H]3O[C@H](CO)[C@@H](O)[C@H](O)[C@H]3O)CC[C@]3(C)[C@H](C[C@@H](O)[C@@H]4[C@@]5(C)[C@@H](CC(=O)OC)OC(C)(C)[C@@H]5CC[C@]43C)[C@@H]12 [ACANTHOSESSILIOSIDE C]	> 50	–	> 10	> 10	> 10	> 10	> 10	> 10	> 10
C=C(C)[C@@H]1C[C@H](O)[C@]2(C(=O)O)CC[C@]3(C)[C@H](C[C@@H](O)[C@@H]4[C@@]5(C)[C@@H](CC(=O)O)OC(C)(C)[C@@H]5CC[C@]43C)[C@@H]12	> 50	–	> 10	> 10	> 10	> 10	> 10	> 10	> 10
C=C(C)[C@@H]1CC[C@]2(C(=O)O[C@@H]3O[C@H](CO[C@@H]4O[C@H](CO)[C@@H](O)[C@H](O)[C@H]4O)[C@@H](O)[C@H](O)[C@H]3O)CC[C@]3(C)[C@H](C[C@H]4OC(=O)C[C@@H](O)[C@]5(C)[C@@H]4[C@@]3(C)CC[C@H]5C(=C)C)[C@@H]12	> 50	–	> 10	> 10	> 10	> 10	> 10	> 10	> 10
C=C(C)[C@@H]1C[C@H](O)[C@]2(C(=O)O[C@@H]3O[C@H](CO)[C@@H](O)[C@H](O)[C@H]3O)CC[C@]3(C)[C@H](C[C@H]4OC(=O)C[C@@H](O)[C@]5(C)[C@@H]4[C@@]3(C)CC[C@H]5C(=C)C)[C@@H]12 [ACANTHOSESSILIOSIDE F]	> 50	–	> 10	> 10	> 10	> 10	> 10	> 10	> 10
C=C(C)[C@@H]1CC[C@]2(C(=O)O[C@@H]3O[C@H](CO[C@@H]4O[C@H](CO)[C@@H](O[C@@H]5O[C@@H](C)[C@H](O)[C@@H](O)[C@H]5O)[C@H](O)[C@H]4O)[C@@H](O)[C@H](O)[C@H]3O)CC[C@]3(C)[C@H](C[C@H]4OC(=O)C[C@@H](O)[C@]5(C)[C@@H]4[C@@]3(C)CC[C@H]5C(=C)C)[C@@H]12 [CHIISANOSIDE]	> 50	–	< 10	< 10	< 10	< 10	> 10	> 10	< 10

Continued, in another order:

IC50 (RAW264.7) [µM]	Structure (SMILES)	viability at 24 h [1] [%]	IC50 (HCT-116) [µM]	IC50 (MCF7) [µM]	IC50 (SK-BR-3) [µM]	IC50 (SK-OV-3) [µM]	IC50 (HeLa) [µM]	IC50 (HepG2) [µM]	IC50 (SK-MEL-5) [µM]
47	C=C(C)[C@@H]1CC[C@]2(C(=O)O)CC[C@]3(C)[C@H](C[C@@H](O)[C@@H]4[C@@]5(C)[C@@H](CC(=O)OC)OC(C)(C)[C@@H]5CC[C@]43C)[C@@H]12 [ACANTHOSESSILIGENIN II]	91.1	> 10	> 10	> 10	> 10	> 10	> 10	> 10
> 50	C=C(C)[C@@H]1C[C@H](O)[C@]2(C(=O)O[C@@H]3O[C@H](CO)[C@@H](O)[C@H](O)[C@H]3O)CC[C@]3(C)[C@H](CC[C@@H]4[C@@]5(C)[C@@H](CC(=O)O)OC(C)(C)[C@@H]5CC[C@]43C)[C@@H]12 [ACANTHOSESSILIOSIDE E]	–	> 10	> 10	> 10	> 10	> 10	> 10	> 10
> 50	C=C(C)[C@@H]1C[C@H](O)[C@]2(C(=O)O[C@@H]3O[C@H](CO[C@@H]4O[C@H](CO)[C@@H](O[C@@H]5O[C@@H](C)[C@H](O)[C@@H](O)[C@H]5O)[C@H](O)[C@H]4O)[C@@H](O)[C@H](O)[C@H]3O)CC[C@]3(C)[C@H](C[C@H]4OC(=O)C[C@@H](O)[C@]5(C)[C@@H]4[C@@]3(C)CC[C@H]5C(=C)C)[C@@H]12	–	> 10	> 10	> 10	> 10	> 10	> 10	> 10
20.6	C=C(C)[C@@H]1CC[C@]2(C(=O)O[C@@H]3O[C@H](CO)[C@@H](O)[C@H](O)[C@H]3O)CC[C@]3(C)[C@H](C[C@@H](O)[C@@H]4[C@@]5(C)[C@@H](CC(=O)OC)OC(C)(C)[C@@H]5CC[C@]43C)[C@@H]12 [ACANTHOSESSILIOSIDE B]	93	> 10	> 10	> 10	> 10	> 10	> 10	> 10
11.9	C=C(C)[C@@H]1CC[C@]2(C(=O)O)CC[C@]3(C)[C@H](CC[C@@H]4[C@@]5(C)[C@@H](CC(=O)O[C@@H]6O[C@H](CO)[C@@H](O)[C@H](O)[C@H]6O)OC(C)(C)[C@@H]5CC[C@]43C)[C@@H]12 [ACANTHOSESSILIOSIDE D]	95.2	> 10	> 10	> 10	> 10	> 10	> 10	> 10
18.3	C=C(C)[C@@H]1CC[C@]2(C(=O)O[C@@H]3O[C@H](CO)[C@@H](O)[C@H](O)[C@H]3O)CC[C@]3(C)[C@H](CC[C@@H]4[C@@](C)(CCC(=O)O)[C@H](C(=C)C)CC[C@]43C)[C@@H]12 [ACANTHOSESSILIOSIDE A]	93.5	> 10	> 10	> 10	> 10	> 10	> 10	> 10
11.3	C=C(C)[C@@H]1C[C@H](O)[C@]2(C(=O)O)CC[C@]3(C)[C@H](CC[C@@H]4[C@@](C)(CCC(=O)OC)[C@H](C(=C)C)CC[C@]43C)[C@@H]12 [ACANTHOSESSILIGENIN I]	88.8	> 10	> 10	> 10	> 10	> 10	> 10	> 10
